Numbering of substitutions follows the chain as printed. The source made the active and inactive calls. The rule behind the calls is not given here.
Columns and labels:
[1] = biological target: T1, C-X-C chemokine receptor type 3 (Homo sapiens, UniProt P49682); assay: Displacement of [125I]-1P10 from human CXCR3 expressed in PBMC after 2 hrs in RPMI buffer by scintillation counting
T1 sequence (P49682 whole entry): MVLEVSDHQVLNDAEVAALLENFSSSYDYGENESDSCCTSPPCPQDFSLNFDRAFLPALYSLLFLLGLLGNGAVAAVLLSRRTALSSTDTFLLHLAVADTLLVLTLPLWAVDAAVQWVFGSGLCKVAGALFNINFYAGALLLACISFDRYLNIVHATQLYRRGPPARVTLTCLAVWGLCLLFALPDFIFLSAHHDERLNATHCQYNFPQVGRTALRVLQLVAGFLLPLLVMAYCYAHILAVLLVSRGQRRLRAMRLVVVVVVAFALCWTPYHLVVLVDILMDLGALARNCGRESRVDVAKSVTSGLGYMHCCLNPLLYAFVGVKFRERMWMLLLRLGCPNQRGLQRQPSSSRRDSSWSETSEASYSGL

Cytochrome P450 2C9 = Cytochrome P450 2C9 (Homo sapiens, UniProt P11712); assay: Inhibition of CYP2C9; format: ADME
Blood [2] = assay: Drug level in bleomycin-induced mouse blood at 10 mg/mL, sc; format: ADME, tissue-based
[3] = Volume of distribution at steady state in dog at 1 mg/kg, iv; format: ADME, organism-based, Canis lupus familiaris; set-up: dose 1 mg/kg, route intravenous; details: in vivo, read-out: Vdss
[4] = Clearance in mouse at 0.5 mg/kg, iv; format: ADME, organism-based; set-up: dose 0.5 mg/kg, route intravenous; details: in vivo
[5] = biological target: T1, C-X-C chemokine receptor type 3; assay: Displacement of [125I]-ITAC from human CXCR3 expressed in human PBMC after 2 hrs in RPMI buffer by scintillation counting
[6] = Oral bioavailability in mouse at 2 mg/kg; format: ADME, organism-based; details: in vivo
Blood [7] = assay: Drug level in bleomycin-induced mouse blood at 1 mg/mL, sc; format: ADME, tissue-based
[8] = biological target: T2, C-X-C chemokine receptor type 3 (Rattus norvegicus, UniProt Q9JII9); assay: Displacement of [125I]-IP10 from rat CXCR3 expressed in human PBMC after 2 hrs in RPMI buffer by scintillation counting
T2 sequence (Q9JII9 whole entry): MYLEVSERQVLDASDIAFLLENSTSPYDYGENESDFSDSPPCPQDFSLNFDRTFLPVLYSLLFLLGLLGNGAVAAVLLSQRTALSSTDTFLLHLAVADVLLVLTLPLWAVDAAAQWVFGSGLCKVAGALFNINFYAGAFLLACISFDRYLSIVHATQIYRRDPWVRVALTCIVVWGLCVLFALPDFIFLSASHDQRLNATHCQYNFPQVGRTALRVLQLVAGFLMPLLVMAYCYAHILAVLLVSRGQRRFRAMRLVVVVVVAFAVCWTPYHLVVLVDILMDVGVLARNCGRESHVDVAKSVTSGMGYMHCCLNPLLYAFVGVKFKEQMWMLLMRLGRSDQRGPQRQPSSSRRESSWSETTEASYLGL
Outline: (§1)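 PBMC bearing CXCR3 were co-incubated with antagonist and recombinant human [125I]-IP10 for 2 h at room temperature in RPMI-1640 (no phenol red) with 0.5% BSA. Cells were harvested onto filter plates and bound radioactivity was counted by scintillation. IC50 values are means of three experiments.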

Cytochrome P450 3A4 = Cytochrome P450 3A4 (Homo sapiens, UniProt P08684); assay: Inhibition of CYP3A4; format: ADME
Blood [9] = assay: Drug level in bleomycin-induced mouse blood at 0.3 mg/mL, sc; format: ADME, tissue-based
CXC chemokine receptor 3 = biological target: T3, CXC chemokine receptor 3 (Macaca mulatta, UniProt B8PY99); assay: Displacement of [125I]-IP10 from rhesus monkey CXCR3 expressed in human PBMC after 2 hrs in RPMI buffer by scintillation counting; outline: as §1
T3 sequence (B8PY99 whole entry): T1 sequence (P49682 whole entry) with T83A, V259A

[10] = Mean residence time in dog at 1 mg/kg, iv; format: ADME, organism-based, Canis lupus familiaris; set-up: dose 1 mg/kg, route intravenous; details: in vivo
Blood [11] = assay: Drug level in bleomycin-induced mouse blood at 0.1 mg/mL, sc; format: ADME, tissue-based
[12] = Clearance in rat at 0.5 mg/kg, iv; format: ADME, organism-based; set-up: dose 0.5 mg/kg, route intravenous; details: in vivo
[13] = Volume of distribution at steady state in rat at 0.5 mg/kg, iv; format: ADME, organism-based; set-up: dose 0.5 mg/kg, route intravenous; details: in vivo, read-out: Vdss
[14] = Oral bioavailability in dog at 2.5 mg/kg; format: ADME, organism-based, Canis lupus familiaris; details: in vivo
Blood [15] = assay: Drug level in bleomycin-induced mouse blood at 3 mg/mL, sc; format: ADME, tissue-based
[16] = biological target: T1, C-X-C chemokine receptor type 3; assay: Displacement of [125I]-1P10 from human CXCR3 expressed in human PBMC after 2 hrs by scintillation counting in plasma
Outline: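 [125I]-IP10 displacement from CXCR3 on PBMC: cells co-incubated with antagonist and recombinant human [125I]-IP10 for 2 h at room temperature in EDTA-anticoagulated human plasma (from frozen stocks) in place of RPMI buffer. Filter harvest and scintillation counting; IC50 values are means of three experiments.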

[17] = Volume of distribution at steady state in cynomolgus monkey at 1 mg/kg, iv; format: ADME, organism-based, Macaca fascicularis; set-up: dose 1 mg/kg, route intravenous; details: in vivo, read-out: Vdss
[18] = Clearance in dog at 1 mg/kg, iv; format: ADME, organism-based, Canis lupus familiaris; set-up: dose 1 mg/kg, route intravenous; details: in vivo
[19] = biological target: T4, C-X-C chemokine receptor type 3 (Mus musculus, UniProt O88410); assay: Displacement of [125I]-IP10 from mouse CXCR3 expressed in human PBMC after 2 hrs in RPMI buffer by scintillation counting; outline: as §1
T4 sequence (O88410 whole entry): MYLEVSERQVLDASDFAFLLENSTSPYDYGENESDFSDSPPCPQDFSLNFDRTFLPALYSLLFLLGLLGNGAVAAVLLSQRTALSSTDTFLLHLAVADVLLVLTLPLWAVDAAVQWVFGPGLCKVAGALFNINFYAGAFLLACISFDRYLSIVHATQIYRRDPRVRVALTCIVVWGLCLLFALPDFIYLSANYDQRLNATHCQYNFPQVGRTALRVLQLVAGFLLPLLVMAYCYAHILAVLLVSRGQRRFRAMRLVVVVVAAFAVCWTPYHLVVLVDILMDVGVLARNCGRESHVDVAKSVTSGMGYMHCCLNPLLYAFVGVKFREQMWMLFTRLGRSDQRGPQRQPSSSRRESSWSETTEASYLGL

[20] = Clearance in cynomolgus monkey at 1 mg/kg, iv; format: ADME, organism-based, Macaca fascicularis; set-up: dose 1 mg/kg, route intravenous; details: in vivo
[21] = Oral bioavailability in cynomolgus monkey at 5 mg/kg; format: ADME, organism-based, Macaca fascicularis; details: in vivo
[22] = Volume of distribution at steady state in mouse at 0.5 mg/kg, iv; format: ADME, organism-based; set-up: dose 0.5 mg/kg, route intravenous; details: in vivo, read-out: Vdss
Mus musculus = assay: Effect on bleomycin-induced cellular recruitment in sc dosed mouse assessed as inhibition of cellular infiltration measured 6 days after bleomycin challenge; format: functional, organism-based
[23] = Oral bioavailability in rat at 2 mg/kg; format: ADME, organism-based; details: in vivo

Chain of Cytochrome P450 2C9 (P11712 whole entry): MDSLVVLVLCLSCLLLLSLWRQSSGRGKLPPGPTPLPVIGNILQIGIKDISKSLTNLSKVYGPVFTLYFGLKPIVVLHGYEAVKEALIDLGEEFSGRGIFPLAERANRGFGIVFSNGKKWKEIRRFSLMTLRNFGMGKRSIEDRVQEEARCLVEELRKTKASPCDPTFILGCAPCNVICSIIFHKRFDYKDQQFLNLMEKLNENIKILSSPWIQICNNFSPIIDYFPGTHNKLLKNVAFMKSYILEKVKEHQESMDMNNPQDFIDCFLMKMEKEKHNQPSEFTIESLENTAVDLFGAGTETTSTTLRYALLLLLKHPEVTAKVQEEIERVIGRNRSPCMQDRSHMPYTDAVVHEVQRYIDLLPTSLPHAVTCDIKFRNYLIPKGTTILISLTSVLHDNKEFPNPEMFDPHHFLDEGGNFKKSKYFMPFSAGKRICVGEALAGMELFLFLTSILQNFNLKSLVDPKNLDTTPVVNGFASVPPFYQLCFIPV
Chain of Cytochrome P450 3A4 (P08684 whole entry): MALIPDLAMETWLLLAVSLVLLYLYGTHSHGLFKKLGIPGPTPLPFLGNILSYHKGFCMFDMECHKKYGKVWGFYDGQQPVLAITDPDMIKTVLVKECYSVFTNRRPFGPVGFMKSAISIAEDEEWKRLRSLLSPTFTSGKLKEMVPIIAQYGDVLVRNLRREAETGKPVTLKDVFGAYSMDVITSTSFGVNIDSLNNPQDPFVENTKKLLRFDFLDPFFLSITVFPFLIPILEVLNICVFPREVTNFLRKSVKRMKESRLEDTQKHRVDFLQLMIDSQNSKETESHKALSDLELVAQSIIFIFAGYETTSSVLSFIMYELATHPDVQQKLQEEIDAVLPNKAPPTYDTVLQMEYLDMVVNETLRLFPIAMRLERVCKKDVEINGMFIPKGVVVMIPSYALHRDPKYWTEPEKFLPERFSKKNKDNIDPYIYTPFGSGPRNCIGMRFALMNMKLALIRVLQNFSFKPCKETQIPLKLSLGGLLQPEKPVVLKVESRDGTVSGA

IC50 [1]: 1 nM
Activity (Cytochrome P450 2C9): Active
Drug uptake (Blood [2]): 35 ng/mL
Vd [3]: 1.1 L/kg
clearance [4]: 13 mL/min/kg
IC50 [5]: 1 nM
bioavailability [6]: 84%
Drug uptake (Blood [7]): 11 ng/mL
IC50 [8]: 4 nM
Activity (Cytochrome P450 3A4): Active
Drug uptake (Blood [9]): 6 ng/mL
IC50 (CXC chemokine receptor 3): 2 nM
MRT [10]: 2.5 h
Drug uptake (Blood [11]): 2 ng/mL
clearance [12]: 65 mL/min/kg
Vd [13]: 2.5 L/kg
bioavailability [14]: 25%
Drug uptake (Blood [15]): 18 ng/mL
IC50 [16]: 6 nM
Vd [17]: 1.4 L/kg
clearance [18]: 7.5 mL/min/kg
IC50 [19]: 3 nM
clearance [20]: 14.5 mL/min/kg
bioavailability [21]: 14%
Vd [22]: 0.8 L/kg
bioavailability [23]: 26%
SMILES: CCS(=O)(=O)CCN(C(=O)Cc1ccc(F)c(C(F)(F)F)c1)[C@H](C)c1nc2ncccc2c(=O)n1-c1ccc(OCC(F)(F)F)cc1
Activity (Mus musculus): Active

Reference: ChEMBL document CHEMBL1153804, “Optimization of a series of quinazolinone-derived antagonists of CXCR3” (Bioorg Med Chem Lett, 2009)
